Laboratory results: ChEMBL document CHEMBL1165943, “Design and synthesis of new anticancer pyrimidines with multiple-kinase inhibitory effect” (Bioorg Med Chem, 2010)

Columns and labels:
HL-60(TB) = assay: Cytotoxicity against human HL-60(TB) cells assessed as cell growth at 10 uM after 48 hrs by sulforhodamine B assay; format: functional; conditions: HL-60, 48 h, read-out: Activity
Method in brief: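 Five-concentration HL-60(TB) test in RPMI 1640 with 5% FBS and 2 mM L-glutamine. Cells are plated at 5,000–40,000/well and a TCA-fixed time-zero plate is read at drug addition after 24 h. Drug is dissolved in DMSO and given as five 10-fold or ½log dilutions for 48 h at 37 °C, 5% CO2. Settled cells are fixed with TCA, stained with SRB and read at 515 nm.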

NCI-H226 [1] = assay: Growth inhibition of human NCI-H226 cells after 48 hrs by sulforhodamine B assay; format: functional; conditions: NCI-H226, 48 h
Method in brief: (§1)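 Cells grown in RPMI 1640 with 5% FBS and 2 mM L-glutamine, seeded at 5,000–40,000 cells/well according to doubling time. After 24 h, time-zero plates are TCA-fixed. Five concentrations (10-fold or ½log dilutions, DMSO stocks) are applied for 48 h at 37 °C, 5% CO₂. Cells are TCA-fixed, SRB-stained and read at 515 nm. IC₅₀ is taken from [(Ti−Tz)/(C−Tz)]×100 = 50.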

[2] = Cytotoxicity against human RPMI8266 cells assessed as cell growth at 100 nM after 48 hrs by sulforhodamine B assay; format: functional; conditions: read-out: Activity
SR = assay: Cytotoxicity against human SR cells assessed as cell growth at 10 uM after 48 hrs by sulforhodamine B assay; format: functional; conditions: read-out: Activity
NCI-H226 [3] = assay: Cytotoxicity against human NCI-H226 cells assessed as cell growth at 0.01 uM after 48 hrs by sulforhodamine B assay; format: functional; conditions: NCI-H226, 48 h, read-out: Activity
SK-MEL-28 [4] = assay: Growth inhibition of human SK-MEL-28 cells after 48 hrs by sulforhodamine B assay; format: functional; conditions: SK-MEL-28, 48 h
Method in brief: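 Adherent SK-MEL-28 cells, plated in RPMI 1640 with 5% FBS and 2 mM L-glutamine, get five 10-fold or ½log drug dilutions for 48 h at 37 °C. Cells are fixed with cold TCA (final 10%) for 60 min at 4 °C, stained with 0.4% SRB, solubilized in 10 mM Tris and read at 515 nm. IC50 is solved from [(Ti−Tz)/(C−Tz)]×100 = 50.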

SK-MEL-28 [5] = assay: Cytotoxicity against human SK-MEL-28 cells assessed as cell growth at 0.01 uM after 48 hrs by sulforhodamine B assay; format: functional; conditions: SK-MEL-28, 48 h, read-out: Activity
CCRF-CEM [6] = assay: Cytotoxicity against human CCRF-CEM cells assessed as cell growth at 1 uM after 48 hrs by sulforhodamine B assay; format: functional; conditions: read-out: Activity
HCC 2998 [7] = assay: Growth inhibition of human HCC2998 cells after 48 hrs by sulforhodamine B assay; format: functional; conditions: HCC 2998, 48 h; method in brief: as §1
MCF7 [8] = assay: Cytotoxicity against human MCF7 cells assessed as cell growth at 0.001 uM after 48 hrs by sulforhodamine B assay; format: functional; conditions: MCF7, 48 h, read-out: Activity
PC-3 = assay: Cytotoxicity against human PC3 cells assessed as cell growth at 100 nM after 48 hrs by sulforhodamine B assay; format: functional; conditions: PC-3, 48 h, read-out: Activity
NCI-H226 [9] = assay: Cytotoxicity against human NCI-H226 cells assessed as cell growth at 1 uM after 48 hrs by sulforhodamine B assay; format: functional; conditions: NCI-H226, 48 h, read-out: Activity
HCC 2998 [10] = assay: Cytotoxicity against human HCC2998 cells assessed as cell growth at 10 uM after 48 hrs by sulforhodamine B assay; format: functional; conditions: HCC 2998, 48 h, read-out: Activity
CCRF-CEM [11] = assay: Cytotoxicity against human CCRF-CEM cells assessed as cell growth at 0.01 uM after 48 hrs by sulforhodamine B assay; format: functional; conditions: read-out: Activity
HCC 2998 [12] = assay: Cytotoxicity against human HCC2998 cells assessed as cell growth at 0.01 uM after 48 hrs by sulforhodamine B assay; format: functional; conditions: HCC 2998, 48 h, read-out: Activity
MCF7 [13] = assay: Cytotoxicity against human MCF7 cells assessed as cell growth at 100 nM after 48 hrs by sulforhodamine B assay; format: functional; conditions: MCF7, 48 h, read-out: Activity
NCI-H226 [14] = assay: Cytotoxicity against human NCI-H226 cells assessed as cell growth at 0.001 uM after 48 hrs by sulforhodamine B assay; format: functional; conditions: NCI-H226, 48 h, read-out: Activity
[15] = biological target: Inhibitor of nuclear factor kappa-B kinase subunit epsilon (Homo sapiens) (UniProt Q14164); assay: Inhibition of IKKepsilon at 10 uM by HotSpot assay
[16] = biological target: Serine/threonine-protein kinase PAK 2 (Homo sapiens) (UniProt Q13177); assay: Inhibition of PAK2 at 10 uM by HotSpot assay
[17] = biological target: Proto-oncogene tyrosine-protein kinase Src (Homo sapiens) (UniProt P12931); assay: Inhibition of c-SRC at 10 uM by HotSpot assay
[18] = biological target: Proto-oncogene tyrosine-protein kinase ROS (Homo sapiens) (UniProt P08922); assay: Inhibition of ROS at 10 uM by HotSpot assay
[19] = biological target: Cyclin-dependent kinase 2/cyclin E1 (Homo sapiens) (UniProt P24864+P24941); assay: Inhibition of CDK2/Cyclin E at 10 uM by HotSpot assay; format: protein-complex assay
[20] = biological target: Serine/threonine-protein kinase mTOR (Homo sapiens) (UniProt P42345); assay: Inhibition of mTOR at 10 uM by HotSpot assay
[21] = biological target: Serine/threonine-protein kinase Chk1 (Homo sapiens) (UniProt O14757); assay: Inhibition of CHK1 at 10 uM by HotSpot assay
[22] = biological target: DNA-dependent protein kinase catalytic subunit (Homo sapiens) (UniProt P78527); assay: Inhibition of DNA-PK at 10 uM by HotSpot assay
[23] = biological target: Macrophage colony-stimulating factor 1 receptor (Homo sapiens) (UniProt P07333); assay: Inhibition of FMS at 10 uM by HotSpot assay
[24] = biological target: Tyrosine-protein kinase Lck (Homo sapiens) (UniProt P06239); assay: Inhibition of LCK at 10 uM by HotSpot assay
[25] = biological target: Mitogen-activated protein kinase 8 (Homo sapiens) (UniProt P45983); assay: Inhibition of JNK1 at 10 uM by HotSpot assay
[26] = read-out: LC50 (the source's name)

Mitogen-activated protein kinase 8 (Homo sapiens), sequence (P45983 whole entry): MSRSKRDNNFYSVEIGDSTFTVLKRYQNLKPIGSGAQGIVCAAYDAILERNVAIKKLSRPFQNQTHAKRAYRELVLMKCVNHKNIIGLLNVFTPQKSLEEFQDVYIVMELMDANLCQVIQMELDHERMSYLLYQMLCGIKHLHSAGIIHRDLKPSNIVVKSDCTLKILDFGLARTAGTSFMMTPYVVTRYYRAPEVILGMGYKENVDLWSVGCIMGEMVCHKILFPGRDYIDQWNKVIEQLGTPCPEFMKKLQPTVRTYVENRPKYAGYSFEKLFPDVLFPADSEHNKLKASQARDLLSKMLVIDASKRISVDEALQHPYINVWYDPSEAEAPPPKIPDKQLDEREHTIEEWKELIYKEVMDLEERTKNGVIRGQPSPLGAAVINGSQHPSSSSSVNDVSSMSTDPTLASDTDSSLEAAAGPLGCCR
Proto-oncogene tyrosine-protein kinase ROS (Homo sapiens), sequence (P08922 whole entry): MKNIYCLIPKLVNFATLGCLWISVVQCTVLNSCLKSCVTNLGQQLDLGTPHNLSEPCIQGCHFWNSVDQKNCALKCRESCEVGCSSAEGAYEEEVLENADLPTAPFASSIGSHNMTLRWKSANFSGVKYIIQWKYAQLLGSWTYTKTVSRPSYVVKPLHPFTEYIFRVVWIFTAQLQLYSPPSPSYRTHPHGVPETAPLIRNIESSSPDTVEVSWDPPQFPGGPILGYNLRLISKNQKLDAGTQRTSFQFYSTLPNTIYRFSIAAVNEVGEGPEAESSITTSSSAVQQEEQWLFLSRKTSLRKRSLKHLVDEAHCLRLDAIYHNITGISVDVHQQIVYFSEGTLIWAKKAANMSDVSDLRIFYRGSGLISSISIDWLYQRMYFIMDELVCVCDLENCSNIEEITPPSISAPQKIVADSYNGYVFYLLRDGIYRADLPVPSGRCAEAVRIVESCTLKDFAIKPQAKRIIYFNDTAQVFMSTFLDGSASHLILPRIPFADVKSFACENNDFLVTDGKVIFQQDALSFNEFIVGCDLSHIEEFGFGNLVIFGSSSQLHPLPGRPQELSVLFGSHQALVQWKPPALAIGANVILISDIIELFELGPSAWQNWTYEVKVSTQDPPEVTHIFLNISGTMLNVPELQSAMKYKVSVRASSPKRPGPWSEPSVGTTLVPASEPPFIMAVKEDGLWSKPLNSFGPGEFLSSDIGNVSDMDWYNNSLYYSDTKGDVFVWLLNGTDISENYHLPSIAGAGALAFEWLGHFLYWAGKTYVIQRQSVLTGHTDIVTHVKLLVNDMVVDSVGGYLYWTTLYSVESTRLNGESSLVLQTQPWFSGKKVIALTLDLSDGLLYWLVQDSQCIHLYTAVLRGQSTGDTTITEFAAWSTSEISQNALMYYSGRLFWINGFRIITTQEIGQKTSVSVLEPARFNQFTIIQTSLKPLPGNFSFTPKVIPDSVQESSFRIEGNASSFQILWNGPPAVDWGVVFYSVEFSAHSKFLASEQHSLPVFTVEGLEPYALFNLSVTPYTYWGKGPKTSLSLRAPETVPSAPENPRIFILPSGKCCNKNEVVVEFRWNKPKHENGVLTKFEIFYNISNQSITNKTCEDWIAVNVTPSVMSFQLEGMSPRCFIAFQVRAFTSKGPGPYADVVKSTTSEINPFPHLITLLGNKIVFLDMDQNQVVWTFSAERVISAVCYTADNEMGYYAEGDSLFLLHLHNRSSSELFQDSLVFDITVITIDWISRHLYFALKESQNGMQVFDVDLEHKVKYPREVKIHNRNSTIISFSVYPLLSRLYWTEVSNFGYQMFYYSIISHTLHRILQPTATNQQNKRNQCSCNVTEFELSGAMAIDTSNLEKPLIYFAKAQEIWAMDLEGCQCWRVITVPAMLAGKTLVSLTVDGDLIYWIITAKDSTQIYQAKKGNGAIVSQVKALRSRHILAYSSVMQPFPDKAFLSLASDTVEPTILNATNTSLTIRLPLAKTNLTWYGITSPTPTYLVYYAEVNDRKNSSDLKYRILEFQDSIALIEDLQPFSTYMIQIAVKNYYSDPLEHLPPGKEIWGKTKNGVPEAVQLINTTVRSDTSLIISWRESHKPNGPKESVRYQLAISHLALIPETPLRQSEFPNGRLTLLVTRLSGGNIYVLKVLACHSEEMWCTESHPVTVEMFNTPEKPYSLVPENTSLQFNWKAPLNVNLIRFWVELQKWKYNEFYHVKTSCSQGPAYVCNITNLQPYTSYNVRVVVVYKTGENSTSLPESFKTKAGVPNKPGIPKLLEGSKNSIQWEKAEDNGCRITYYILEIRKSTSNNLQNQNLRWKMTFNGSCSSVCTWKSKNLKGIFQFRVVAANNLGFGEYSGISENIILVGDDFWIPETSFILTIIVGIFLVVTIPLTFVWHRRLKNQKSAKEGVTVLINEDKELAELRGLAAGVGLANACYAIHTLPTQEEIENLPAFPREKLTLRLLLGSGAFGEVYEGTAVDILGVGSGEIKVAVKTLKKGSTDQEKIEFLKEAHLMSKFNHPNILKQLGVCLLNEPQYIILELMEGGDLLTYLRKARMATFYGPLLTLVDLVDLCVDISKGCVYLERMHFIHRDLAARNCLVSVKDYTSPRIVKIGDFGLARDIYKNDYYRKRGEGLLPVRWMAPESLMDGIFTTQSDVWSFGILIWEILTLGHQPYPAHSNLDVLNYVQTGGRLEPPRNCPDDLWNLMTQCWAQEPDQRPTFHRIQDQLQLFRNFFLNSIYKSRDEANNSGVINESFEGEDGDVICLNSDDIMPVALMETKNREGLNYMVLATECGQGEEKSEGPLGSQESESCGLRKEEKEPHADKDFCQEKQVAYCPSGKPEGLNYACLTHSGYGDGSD
Serine/threonine-protein kinase Chk1 (Homo sapiens), sequence (O14757 whole entry): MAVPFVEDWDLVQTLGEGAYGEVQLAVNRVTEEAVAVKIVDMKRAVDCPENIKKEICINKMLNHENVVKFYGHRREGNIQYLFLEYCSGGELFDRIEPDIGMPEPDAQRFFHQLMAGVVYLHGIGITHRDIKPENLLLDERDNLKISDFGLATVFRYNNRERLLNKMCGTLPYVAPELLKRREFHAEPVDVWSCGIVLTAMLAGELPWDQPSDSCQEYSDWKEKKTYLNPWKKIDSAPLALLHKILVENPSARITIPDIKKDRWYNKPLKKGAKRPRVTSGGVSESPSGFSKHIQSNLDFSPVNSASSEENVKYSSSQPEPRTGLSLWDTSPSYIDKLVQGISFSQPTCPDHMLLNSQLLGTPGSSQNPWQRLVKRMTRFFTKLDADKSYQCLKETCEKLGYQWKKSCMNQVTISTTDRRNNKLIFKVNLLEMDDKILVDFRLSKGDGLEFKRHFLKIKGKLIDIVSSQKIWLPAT
Serine/threonine-protein kinase PAK 2 (Homo sapiens), sequence (Q13177 whole entry): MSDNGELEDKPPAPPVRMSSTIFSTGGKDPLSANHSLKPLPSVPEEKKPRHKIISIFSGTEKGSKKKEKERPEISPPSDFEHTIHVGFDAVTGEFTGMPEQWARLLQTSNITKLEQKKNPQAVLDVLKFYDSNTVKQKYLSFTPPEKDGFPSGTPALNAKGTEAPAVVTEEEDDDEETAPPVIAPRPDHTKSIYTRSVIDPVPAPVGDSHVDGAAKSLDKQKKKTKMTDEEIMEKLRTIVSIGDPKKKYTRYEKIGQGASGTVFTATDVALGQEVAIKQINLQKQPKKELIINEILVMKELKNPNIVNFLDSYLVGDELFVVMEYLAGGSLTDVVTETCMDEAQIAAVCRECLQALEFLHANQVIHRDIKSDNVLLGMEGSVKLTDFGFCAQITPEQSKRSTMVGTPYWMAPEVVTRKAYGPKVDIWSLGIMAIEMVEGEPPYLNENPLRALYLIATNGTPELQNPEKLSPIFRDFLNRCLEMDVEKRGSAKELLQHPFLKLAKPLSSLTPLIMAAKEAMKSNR
Proto-oncogene tyrosine-protein kinase Src (Homo sapiens), sequence (P12931 2-536 limits assumed): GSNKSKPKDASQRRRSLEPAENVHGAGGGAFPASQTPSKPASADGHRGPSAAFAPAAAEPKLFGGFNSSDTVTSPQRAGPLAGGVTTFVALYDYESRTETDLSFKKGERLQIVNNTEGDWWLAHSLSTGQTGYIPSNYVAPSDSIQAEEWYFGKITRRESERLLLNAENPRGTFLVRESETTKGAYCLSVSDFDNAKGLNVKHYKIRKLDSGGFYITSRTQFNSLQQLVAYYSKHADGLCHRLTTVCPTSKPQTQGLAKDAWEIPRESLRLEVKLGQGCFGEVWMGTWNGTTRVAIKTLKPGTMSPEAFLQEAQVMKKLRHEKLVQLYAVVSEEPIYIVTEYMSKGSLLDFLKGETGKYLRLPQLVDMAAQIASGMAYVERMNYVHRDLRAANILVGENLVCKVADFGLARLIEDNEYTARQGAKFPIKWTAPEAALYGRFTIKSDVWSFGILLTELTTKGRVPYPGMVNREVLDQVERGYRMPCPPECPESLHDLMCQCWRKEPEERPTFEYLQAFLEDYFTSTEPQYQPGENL
Inhibitor of nuclear factor kappa-B kinase subunit epsilon (Homo sapiens), sequence (Q14164 whole entry): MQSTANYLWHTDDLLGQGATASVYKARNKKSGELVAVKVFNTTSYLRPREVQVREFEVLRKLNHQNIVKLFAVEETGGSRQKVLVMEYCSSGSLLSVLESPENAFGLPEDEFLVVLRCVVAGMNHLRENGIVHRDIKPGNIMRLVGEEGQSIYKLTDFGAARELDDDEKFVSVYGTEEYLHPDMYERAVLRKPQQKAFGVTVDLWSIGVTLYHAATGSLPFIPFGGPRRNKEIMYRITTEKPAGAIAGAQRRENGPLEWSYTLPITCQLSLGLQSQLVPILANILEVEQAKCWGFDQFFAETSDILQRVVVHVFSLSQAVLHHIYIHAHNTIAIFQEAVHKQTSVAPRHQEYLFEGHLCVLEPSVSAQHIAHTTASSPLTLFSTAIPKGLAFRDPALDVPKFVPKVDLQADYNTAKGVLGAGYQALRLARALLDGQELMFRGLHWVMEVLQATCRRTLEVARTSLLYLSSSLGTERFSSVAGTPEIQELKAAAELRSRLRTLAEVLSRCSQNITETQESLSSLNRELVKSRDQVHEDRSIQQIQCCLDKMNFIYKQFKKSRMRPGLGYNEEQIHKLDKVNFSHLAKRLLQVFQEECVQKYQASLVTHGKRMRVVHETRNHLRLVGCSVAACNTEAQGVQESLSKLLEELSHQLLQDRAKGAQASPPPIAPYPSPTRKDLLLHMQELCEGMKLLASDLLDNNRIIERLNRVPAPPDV

SMILES: CC(=O)c1ccccc1-c1ccc(-c2ccnc(NC(=O)Nc3cc(N4CCOCC4)cc(C(F)(F)F)c3)n2)cn1
- growth at 10 µM (HL-60(TB)): 107%
- GI50 (NCI-H226 [1]): > 100 µM
- TGI (NCI-H226 [1]): > 100 µM
- CC50 (NCI-H226 [1]; [26]): > 100 µM
- growth at 0.1 µM [2]: 79%
- growth at 10 µM (SR): 107%
- growth at 0.01 µM (NCI-H226 [3]): 108%
- TGI (SK-MEL-28 [4]): > 100 µM
- CC50 (SK-MEL-28 [4]; [26]): > 100 µM
- growth at 0.01 µM (SK-MEL-28 [5]): 107%
- growth at 1 µM (CCRF-CEM [6]): 93%
- GI50 (HCC 2998 [7]): > 100 µM
- TGI (HCC 2998 [7]): > 100 µM
- CC50 (HCC 2998 [7]; [26]): > 100 µM
- growth at 0.001 µM (MCF7 [8]): 94%
- growth at 0.1 µM (PC-3): 92%
- growth at 1 µM (NCI-H226 [9]): 53%
- growth at 10 µM (HCC 2998 [10]): 135%
- growth at 0.01 µM (CCRF-CEM [11]): 102%
- growth at 0.01 µM (HCC 2998 [12]): 113%
- growth at 0.1 µM (MCF7 [13]): 100%
- growth at 0.001 µM (NCI-H226 [14]): 105%

SMILES: CC(=O)Nc1cccc(-c2ccc(-c3ccnc(NC(=O)Nc4cc(C(F)(F)F)cc(C(F)(F)F)c4)n3)cn2)c1.Cl
- inhibition [15]: < 50%
- inhibition [16]: < 50%
- inhibition [17]: 60%
- inhibition [18]: < 50%
- inhibition [19]: < 50%
- inhibition [20]: < 50%
- inhibition [21]: < 50%
- inhibition [22]: < 50%
- inhibition [23]: < 50%
- inhibition [24]: 70%
- inhibition [25]: < 50%
